Assay results published in ChEMBL document CHEMBL5649168, “Discovery of a selective catalytic p300/CBP inhibitor that targets lineage-specific tumours” (Nature, 2017).
The source made the active and inactive calls. No cut-off for these calls is given here.

Tests used:
[1] = target: Dual specificity protein kinase CLK2 (Homo sapiens, UniProt P49760); assay: Inhibition of CLK2 (unknown origin)
SU-DHL-2 = assay: Antiproliferative activity against human SUDHL2 cells assessed as inhibition of cell viability incubated for 3 to 5 days by Celltiter-Glo luminescent assay; assay type: functional, cell-based
NCI-H522 = assay: Antiproliferative activity against human NCI-H522 cells assessed as inhibition of cell viability incubated for 3 to 5 days by Celltiter-Glo luminescent assay; assay type: functional, cell-based
[2] = target: Glycogen synthase kinase-3 beta (Homo sapiens, UniProt P49841); assay: Inhibition of Gsk3beta (unknown origin)
Glycogen synthase kinase-3 beta, sequence (P49841 whole entry): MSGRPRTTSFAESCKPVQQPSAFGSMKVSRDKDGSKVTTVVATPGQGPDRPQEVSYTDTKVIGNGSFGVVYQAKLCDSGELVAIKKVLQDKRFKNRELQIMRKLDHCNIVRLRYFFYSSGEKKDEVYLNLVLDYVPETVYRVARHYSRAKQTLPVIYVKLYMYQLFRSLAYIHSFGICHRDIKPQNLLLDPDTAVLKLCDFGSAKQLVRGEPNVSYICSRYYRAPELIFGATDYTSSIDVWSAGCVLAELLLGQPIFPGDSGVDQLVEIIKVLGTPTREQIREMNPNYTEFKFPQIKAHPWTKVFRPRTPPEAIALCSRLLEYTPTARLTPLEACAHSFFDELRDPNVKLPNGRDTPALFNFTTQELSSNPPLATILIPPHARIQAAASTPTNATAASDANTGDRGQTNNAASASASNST

Activated CDC42 kinase 1 = Activated CDC42 kinase 1 (Homo sapiens, UniProt Q07912); assay: Inhibition of TNK2 (unknown origin)
Activated CDC42 kinase 1, sequence (Q07912 whole entry): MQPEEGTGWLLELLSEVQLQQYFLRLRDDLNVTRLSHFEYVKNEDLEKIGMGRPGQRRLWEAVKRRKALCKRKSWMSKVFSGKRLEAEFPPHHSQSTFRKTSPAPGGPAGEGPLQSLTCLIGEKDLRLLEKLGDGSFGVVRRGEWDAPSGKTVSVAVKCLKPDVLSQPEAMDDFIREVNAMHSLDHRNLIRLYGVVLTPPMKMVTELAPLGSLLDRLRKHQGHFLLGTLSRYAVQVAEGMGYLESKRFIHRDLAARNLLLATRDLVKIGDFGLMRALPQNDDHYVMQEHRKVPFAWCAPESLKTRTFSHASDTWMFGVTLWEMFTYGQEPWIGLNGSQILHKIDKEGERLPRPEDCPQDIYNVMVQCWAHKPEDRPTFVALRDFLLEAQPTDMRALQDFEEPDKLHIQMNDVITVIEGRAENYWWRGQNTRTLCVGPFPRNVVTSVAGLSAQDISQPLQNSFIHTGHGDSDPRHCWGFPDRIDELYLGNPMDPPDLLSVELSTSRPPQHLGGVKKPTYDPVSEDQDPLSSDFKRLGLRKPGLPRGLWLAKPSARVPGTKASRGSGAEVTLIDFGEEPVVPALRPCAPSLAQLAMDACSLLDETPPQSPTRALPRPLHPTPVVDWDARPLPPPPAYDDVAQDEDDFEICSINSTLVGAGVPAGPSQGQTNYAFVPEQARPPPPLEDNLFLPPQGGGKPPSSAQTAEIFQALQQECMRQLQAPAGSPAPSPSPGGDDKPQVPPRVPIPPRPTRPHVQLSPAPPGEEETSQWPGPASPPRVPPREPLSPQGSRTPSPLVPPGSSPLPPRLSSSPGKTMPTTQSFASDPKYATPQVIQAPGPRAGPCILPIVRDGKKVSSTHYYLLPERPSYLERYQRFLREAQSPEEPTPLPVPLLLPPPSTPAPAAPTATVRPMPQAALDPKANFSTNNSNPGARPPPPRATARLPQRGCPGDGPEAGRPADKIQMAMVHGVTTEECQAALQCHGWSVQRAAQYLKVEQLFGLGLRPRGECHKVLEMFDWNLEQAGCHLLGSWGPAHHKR

U2932 = assay: Antiproliferative activity against human U2932 cells assessed as inhibition of cell viability incubated for 3 to 5 days by Celltiter-Glo luminescent assay; assay type: functional, cell-based
MOLT-4 = assay: Antiproliferative activity against human MOLT-4 cells assessed as inhibition of cell viability incubated for 3 to 5 days by Celltiter-Glo luminescent assay; assay type: functional, cell-based
KARPAS-422 = assay: Antiproliferative activity against human KARPAS-422 cells assessed as inhibition of cell viability incubated for 3 to 5 days by Celltiter-Glo luminescent assay; assay type: functional, cell-based
MAO-B = MAO-B (Homo sapiens, UniProt P27338); assay: Inhibition of human recombinant MAO-B at 10 uM by radioligand binding assay relative to control
MAO-B, sequence (P27338 whole entry): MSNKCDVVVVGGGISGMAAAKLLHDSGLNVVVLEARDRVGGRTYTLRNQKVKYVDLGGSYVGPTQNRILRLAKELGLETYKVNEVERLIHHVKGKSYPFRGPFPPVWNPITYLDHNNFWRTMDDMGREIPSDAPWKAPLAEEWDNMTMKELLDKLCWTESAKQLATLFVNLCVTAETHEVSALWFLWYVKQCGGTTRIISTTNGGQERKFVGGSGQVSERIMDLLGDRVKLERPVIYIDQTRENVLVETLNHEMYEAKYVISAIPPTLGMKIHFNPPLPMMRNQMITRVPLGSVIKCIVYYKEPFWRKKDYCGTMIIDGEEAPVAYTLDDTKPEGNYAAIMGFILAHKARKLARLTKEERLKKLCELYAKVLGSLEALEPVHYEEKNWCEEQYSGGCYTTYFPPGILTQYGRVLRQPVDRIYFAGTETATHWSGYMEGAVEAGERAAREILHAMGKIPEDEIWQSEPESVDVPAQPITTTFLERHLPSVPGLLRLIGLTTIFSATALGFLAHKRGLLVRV

HCC1143 = assay: Antiproliferative activity against human HCC1143 cells assessed as inhibition of cell viability incubated for 3 to 5 days by Celltiter-Glo luminescent assay; assay type: functional, cell-based
NCI-H661 = assay: Antiproliferative activity against human NCI-H661 cells assessed as inhibition of cell viability incubated for 3 to 5 days by Celltiter-Glo luminescent assay; assay type: functional, cell-based
[3] = target: Serine/threonine-protein kinase TAO2 (Homo sapiens, UniProt Q9UL54); assay: Inhibition of TAOK2 (unknown origin)
Serine/threonine-protein kinase TAO2, sequence (Q9UL54 whole entry): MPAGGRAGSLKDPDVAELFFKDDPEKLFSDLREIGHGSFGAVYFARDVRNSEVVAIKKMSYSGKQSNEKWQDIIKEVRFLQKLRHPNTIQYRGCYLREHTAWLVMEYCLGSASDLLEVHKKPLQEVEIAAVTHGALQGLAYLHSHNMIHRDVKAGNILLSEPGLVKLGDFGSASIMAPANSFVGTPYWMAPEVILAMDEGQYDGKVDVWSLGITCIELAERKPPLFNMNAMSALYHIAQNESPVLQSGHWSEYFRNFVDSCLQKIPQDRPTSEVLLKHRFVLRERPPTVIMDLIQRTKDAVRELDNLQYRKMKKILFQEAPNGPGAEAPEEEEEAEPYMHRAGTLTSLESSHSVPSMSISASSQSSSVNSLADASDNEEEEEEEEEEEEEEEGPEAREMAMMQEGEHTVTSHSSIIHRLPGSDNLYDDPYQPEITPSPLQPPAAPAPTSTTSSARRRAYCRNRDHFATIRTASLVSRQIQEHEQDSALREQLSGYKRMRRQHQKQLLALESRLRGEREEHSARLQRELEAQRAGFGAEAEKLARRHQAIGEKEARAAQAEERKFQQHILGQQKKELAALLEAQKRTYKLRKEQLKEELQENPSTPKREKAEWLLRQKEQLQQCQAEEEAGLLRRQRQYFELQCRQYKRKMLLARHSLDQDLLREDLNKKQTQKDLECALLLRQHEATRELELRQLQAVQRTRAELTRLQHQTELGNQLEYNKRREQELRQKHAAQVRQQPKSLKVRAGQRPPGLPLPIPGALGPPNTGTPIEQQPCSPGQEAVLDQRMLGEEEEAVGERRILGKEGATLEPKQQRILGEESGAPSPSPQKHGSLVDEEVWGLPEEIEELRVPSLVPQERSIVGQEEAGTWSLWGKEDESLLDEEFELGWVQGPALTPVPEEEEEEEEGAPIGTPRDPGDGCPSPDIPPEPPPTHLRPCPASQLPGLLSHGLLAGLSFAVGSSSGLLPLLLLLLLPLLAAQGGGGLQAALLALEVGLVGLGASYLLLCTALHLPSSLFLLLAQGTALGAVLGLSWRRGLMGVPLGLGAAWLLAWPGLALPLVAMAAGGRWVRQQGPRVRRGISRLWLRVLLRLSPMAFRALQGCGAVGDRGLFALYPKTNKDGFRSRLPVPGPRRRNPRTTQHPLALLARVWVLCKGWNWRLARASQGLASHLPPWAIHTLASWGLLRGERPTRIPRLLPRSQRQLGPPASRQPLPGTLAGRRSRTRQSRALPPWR

NCI-H128 = assay: Antiproliferative activity against human NCI-H128 cells assessed as inhibition of cell viability incubated for 3 to 5 days by Celltiter-Glo luminescent assay; assay type: functional, cell-based
[4] = target: Serine/threonine-protein kinase B-raf (Homo sapiens, UniProt P15056); assay: Inhibition of B-Raf (unknown origin)
[5] = Cmax in CB17 SCID mouse xenografted with LuCaP-77 CR cell at 100 mg/kg, ip administered for 7 days; assay type: ADME, organism-based; conditions: in vivo, time 7 day
Jurkat = assay: Antiproliferative activity against human Jurkat cells assessed as inhibition of cell viability incubated for 3 to 5 days by Celltiter-Glo luminescent assay; assay type: functional, cell-based
Granta-519 = assay: Antiproliferative activity against human Granta-519 cells assessed as inhibition of cell viability incubated for 3 to 5 days by Celltiter-Glo luminescent assay; assay type: functional, cell-based
Focal adhesion kinase 1 = Focal adhesion kinase 1 (Homo sapiens, UniProt Q05397); assay: Inhibition of FAK (unknown origin)
A-375 = assay: Antiproliferative activity against human A-375 cells assessed as inhibition of cell viability incubated for 3 to 5 days by Celltiter-Glo luminescent assay; assay type: functional, cell-based
MDA-MB-231 = assay: Antiproliferative activity against human MDA-MB-231 cells assessed as inhibition of cell viability incubated for 3 to 5 days by Celltiter-Glo luminescent assay; assay type: functional, cell-based
[6] = target: Glycogen synthase kinase-3 alpha (Homo sapiens, UniProt P49840); assay: Inhibition of Gsk3alpha (unknown origin)
CHL-1 = assay: Antiproliferative activity against human CHL-1 cells assessed as inhibition of cell viability incubated for 3 to 5 days by Celltiter-Glo luminescent assay; assay type: functional, cell-based
[7] = target: Protein kinase C zeta type (Homo sapiens, UniProt Q05513); assay: Inhibition of PKCzeta (unknown origin)
CWR22R = assay: Antiproliferative activity against human 22Rv1 cells assessed as inhibition of cell viability incubated for 3 to 5 days by Celltiter-Glo luminescent assay; assay type: functional, cell-based
[8] = Tmax in CB17 SCID mouse xenografted with LuCaP-77 CR cell at 50 mg/kg, ip administered for 7 days; assay type: ADME, organism-based; conditions: in vivo, time 7 day
[9] = target: Leukocyte tyrosine kinase receptor (Homo sapiens, UniProt P29376); assay: Inhibition of LTK (unknown origin)
[10] = target: Dual specificity mitogen-activated protein kinase kinase 1 (Homo sapiens, UniProt Q02750); assay: Inhibition of MEK1 (unknown origin)
NCI-H2081 = assay: Antiproliferative activity against human NCI-H2081 cells assessed as inhibition of cell viability incubated for 3 to 5 days by Celltiter-Glo luminescent assay; assay type: functional, cell-based
[11] = target: Platelet-derived growth factor receptor alpha (Homo sapiens, UniProt P16234); assay: Inhibition of PDGFRalpha (unknown origin)
AMO1 = assay: Antiproliferative activity against human AMO1 cells assessed as inhibition of cell viability incubated for 3 to 5 days by Celltiter-Glo luminescent assay; assay type: functional, cell-based
[12] = target: Vascular endothelial growth factor receptor 2 (Homo sapiens, UniProt P35968); assay: Inhibition of Kdr (unknown origin)
Vascular endothelial growth factor receptor 2, sequence (P35968 whole entry): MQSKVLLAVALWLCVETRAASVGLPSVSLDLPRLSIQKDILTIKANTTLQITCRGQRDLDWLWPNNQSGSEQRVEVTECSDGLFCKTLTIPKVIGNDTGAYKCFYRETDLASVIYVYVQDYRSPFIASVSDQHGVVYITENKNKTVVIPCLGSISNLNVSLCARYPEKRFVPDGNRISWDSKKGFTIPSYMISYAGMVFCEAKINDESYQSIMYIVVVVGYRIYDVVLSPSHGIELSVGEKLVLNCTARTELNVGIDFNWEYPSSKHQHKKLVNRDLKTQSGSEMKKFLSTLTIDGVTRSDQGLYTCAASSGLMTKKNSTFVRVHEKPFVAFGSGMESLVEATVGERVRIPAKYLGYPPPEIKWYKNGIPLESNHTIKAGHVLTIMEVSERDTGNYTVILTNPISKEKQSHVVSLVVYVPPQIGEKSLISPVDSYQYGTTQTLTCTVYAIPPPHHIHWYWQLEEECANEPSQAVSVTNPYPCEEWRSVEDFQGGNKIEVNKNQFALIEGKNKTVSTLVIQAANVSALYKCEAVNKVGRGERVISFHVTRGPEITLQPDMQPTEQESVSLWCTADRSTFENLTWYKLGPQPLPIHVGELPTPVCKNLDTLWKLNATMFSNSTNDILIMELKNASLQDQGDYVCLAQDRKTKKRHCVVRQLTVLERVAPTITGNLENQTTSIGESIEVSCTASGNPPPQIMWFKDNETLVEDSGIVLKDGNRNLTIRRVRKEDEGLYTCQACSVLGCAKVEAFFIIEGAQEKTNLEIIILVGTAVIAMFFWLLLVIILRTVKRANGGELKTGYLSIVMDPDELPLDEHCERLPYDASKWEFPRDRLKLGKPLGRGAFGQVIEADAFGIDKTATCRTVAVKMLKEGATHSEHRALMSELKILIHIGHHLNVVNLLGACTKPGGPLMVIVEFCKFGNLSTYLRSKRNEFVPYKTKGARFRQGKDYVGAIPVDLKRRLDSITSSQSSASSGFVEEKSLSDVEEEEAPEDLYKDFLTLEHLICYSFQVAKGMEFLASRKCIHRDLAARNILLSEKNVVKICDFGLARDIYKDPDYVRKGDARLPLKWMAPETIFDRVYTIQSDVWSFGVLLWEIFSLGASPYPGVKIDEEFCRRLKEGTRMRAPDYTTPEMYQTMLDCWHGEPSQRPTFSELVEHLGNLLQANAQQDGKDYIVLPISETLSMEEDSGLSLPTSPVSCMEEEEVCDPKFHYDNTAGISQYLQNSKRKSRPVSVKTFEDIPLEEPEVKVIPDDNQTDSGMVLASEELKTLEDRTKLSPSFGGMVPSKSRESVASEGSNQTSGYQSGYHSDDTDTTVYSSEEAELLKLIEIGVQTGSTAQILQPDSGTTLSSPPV

[13] = target: Mitogen-activated protein kinase kinase kinase 10 (Homo sapiens, UniProt Q02779); assay: Inhibition of MAP3K10 (unknown origin)
LuCaP-77 CR cell = conditions: Homo sapiens, dose 100.0 mg/kg, time 7.0 day
U-2973 = assay: Antiproliferative activity against human U-2973 cells assessed as inhibition of cell viability incubated for 3 to 5 days by Celltiter-Glo luminescent assay; assay type: functional, cell-based
[14] = target: Dual specificity tyrosine-phosphorylation-regulated kinase 1B (Homo sapiens, UniProt Q9Y463); assay: Inhibition of DYRK1B (unknown origin)
[15] = target: CREB-binding protein/Histone acetyltransferase p300 (Homo sapiens, UniProt Q09472+Q92793); assay: Inhibition of p300/CBP in human 22Rv1 cells assessed as reduction in H3K9Ac level incubated for 1 hr by Hoechst 33342 staining based high content microscopy analysis; assay type: cell-based
How it was run: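 Cells received an 8-point half-log dilution series from 10 µM. They were then fixed in 10% formaldehyde (10 min, RT), permeabilised with 0.1% Triton X-100 and blocked with 1% BSA for 1 h. Primary antibodies were applied overnight at 4 °C, followed by Alexa488 anti-rabbit, Alexa555 anti-mouse and Hoechst 33342 for 1 h. Fifteen fields per well were imaged and average mean intensity taken. EC50 came from a sigmoidal fit.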

DOHH-2 = assay: Antiproliferative activity against human DOHH-2 cells assessed as inhibition of cell viability incubated for 3 to 5 days by Celltiter-Glo luminescent assay; assay type: functional, cell-based
CAL-120 = assay: Antiproliferative activity against human CAL-120 cells assessed as inhibition of cell viability incubated for 3 to 5 days by Celltiter-Glo luminescent assay; assay type: functional, cell-based
[16] = target: Proto-oncogene tyrosine-protein kinase Src (Homo sapiens, UniProt P12931); assay: Inhibition of Src (unknown origin)
Proto-oncogene tyrosine-protein kinase Src, sequence (P12931 2-536 limits assumed): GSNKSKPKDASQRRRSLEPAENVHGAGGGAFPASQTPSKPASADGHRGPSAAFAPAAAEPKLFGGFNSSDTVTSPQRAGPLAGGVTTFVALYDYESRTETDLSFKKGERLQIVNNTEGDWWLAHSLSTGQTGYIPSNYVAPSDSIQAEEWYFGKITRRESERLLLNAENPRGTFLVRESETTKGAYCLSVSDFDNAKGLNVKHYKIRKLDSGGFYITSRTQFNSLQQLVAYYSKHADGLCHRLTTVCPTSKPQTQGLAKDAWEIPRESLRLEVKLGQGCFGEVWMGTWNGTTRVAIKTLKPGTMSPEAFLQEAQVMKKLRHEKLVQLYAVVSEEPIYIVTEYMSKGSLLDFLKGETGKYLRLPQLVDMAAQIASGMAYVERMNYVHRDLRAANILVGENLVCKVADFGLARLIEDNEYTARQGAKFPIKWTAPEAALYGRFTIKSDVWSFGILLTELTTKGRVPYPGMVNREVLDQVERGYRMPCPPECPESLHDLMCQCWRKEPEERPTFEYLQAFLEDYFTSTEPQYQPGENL

SK-MEL-1 = assay: Antiproliferative activity against human SK-MEL-1 cells assessed as inhibition of cell viability incubated for 3 to 5 days by Celltiter-Glo luminescent assay; assay type: functional, cell-based

CNC(=O)Nc1ccc2c(c1)CC[C@@]21OC(=O)N(CC(=O)N(Cc2ccc(F)cc2)[C@@H](C)C(F)(F)F)C1=O [A-485]
IC50 [1]: > 10 µM | EC50 (SU-DHL-2): 0.95 µM | EC50 (NCI-H522): 3.52 µM | IC50 [2]: > 10 µM | IC50 (Activated CDC42 kinase 1): > 10 µM | EC50 (U2932): 2.46 µM | EC50 (MOLT-4): > 10 µM | EC50 (KARPAS-422): 0.25 µM | inhibition at 10 µM (MAO-B): -20% | EC50 (HCC1143): > 10 µM | EC50 (NCI-H661): 7.66 µM | IC50 [3]: > 10 µM | EC50 (NCI-H128): > 10 µM | IC50 [4]: > 10 µM | Cmax [5]: 75.5 µg/mL | EC50 (Jurkat): 4.03 µM | EC50 (Granta-519): 3.28 µM | IC50 (Focal adhesion kinase 1): > 10 µM | EC50 (A-375): > 10 µM | EC50 (MDA-MB-231): > 10 µM | IC50 [6]: > 10 µM | EC50 (CHL-1): 0.37 µM | IC50 [7]: > 10 µM | EC50 (CWR22R): 0.32 µM | Tmax [8]: 3 h | IC50 [9]: > 10 µM | IC50 [10]: > 10 µM | EC50 (NCI-H2081): > 10 µM | IC50 [11]: > 10 µM | EC50 (AMO1): 1.09 µM | IC50 [12]: > 10 µM | IC50 [13]: > 10 µM | inhibition (LuCaP-77 CR cell): Active | EC50 (U-2973): 0.66 µM | IC50 [14]: > 10 µM | INH [15]: > 10 µM | EC50 (DOHH-2): 0.75 µM | EC50 (CAL-120): > 10 µM | IC50 [16]: > 10 µM | EC50 (SK-MEL-1): 0.57 µM
